For orientation: IC50 means the concentration at which inhibition is half-maximal. Usually Cmax stands for the maximum level reached in the sampled fluid or tissue. One may read the Tmax as the time at which the peak concentration occurs. Usually AUC(0-inf) stands for total exposure, with the tail of the curve extrapolated. Read a high AUC(0-inf) as more exposure. Broadly, the clearance is the rate of elimination divided by the concentration. High values mean a high capacity for elimination, low ones a low capacity for elimination. The bioavailability is dose-corrected exposure relative to a reference, in per cent. A low value points to poor availability.

One data set concerns the target Coagulation factor X (Homo sapiens, UniProt P00742). The data set is described as follows: Inhibition of human factor 10a using N-Z-D-Arg-Gly-Arg-pNA, S-2765 chromogenic substrate.
Data set [1] has as its system Plasma. The data set is described as follows: Anticoagulant activity in citrated rabbit plasma assessed as drug concentration required to double plasma clotting time preincubated for 10 mins at 37 degC by coagulometry. The class given is functional, Oryctolagus cuniculus. The procedure, abridged: (§1)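 Test compound or DMSO added to citrated rabbit plasma (3.8% sodium citrate, 10:90 v/v) and preincubated 10 min at 37 °C. PT and aPTT clotting times measured on a coagulometer with commercial kits. Activity expressed as the concentration needed to double plasma clotting time (CT2, μM).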

Data set [2] deals with Plasma. The data set is described as follows: Anticoagulant activity in citrated rabbit plasma assessed as activated partial thromboplastin time preincubated for 10 mins at 37 degC by coagulometry. The class given is functional, Oryctolagus cuniculus. In short, it runs like this:
as §1

Data set [3] can be described thus: Cmax in Sprague-Dawley rat at 10 mg/kg, po. In kind it is ADME, organism-based. Details: dose 10 mg/kg, route oral. To be noted: in vivo. The procedure, abridged: (§2)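 Male Sprague-Dawley rats, 200−220 g, four per group. Vehicle was 5% DMSO + 5% Tween-80 in 90% saline. The reference drug was given in 10% DMSO + 10% Tween-80 + 80% PEG400 (40% solution in saline). Serial retrobulbar vein samples were quantified by LC-MS. Parameters came from noncompartmental analysis of mean plasma concentrations.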

A short description of data set [4]: Tmax in Sprague-Dawley rat at 10 mg/kg, po. The arrangement: dose 10 mg/kg, route oral. To be noted: in vivo. The class given is ADME, organism-based. In short, it runs like this:
as §2

Data set [5] is described as follows: Elimination half life in Sprague-Dawley rat at 10 mg/kg, po. The class given is ADME, organism-based. Details: dose 10 mg/kg, route oral. To be noted: in vivo, read-out: beta t1/2 (converted). The procedure, abridged:
as §2

Data set [6] is described as follows: Elimination half life in Sprague-Dawley rat at 3 mg/kg, iv. In kind it is ADME, organism-based. The arrangement: dose 3 mg/kg, route intravenous. To be noted: in vivo, read-out: beta t1/2 (converted). The procedure, abridged:
as §2

Data set [7] is described as follows: AUC (0 to infinity) in Sprague-Dawley rat at 10 mg/kg, po. The class given is ADME, organism-based. Details: time infinity, dose 10 mg/kg, route oral. To be noted: plasma. In short, it runs like this: as §2
The nature of data set [8]: AUC (0 to infinity) in Sprague-Dawley rat at 3 mg/kg, iv. To be noted: plasma. The arrangement: time infinity, dose 3 mg/kg, route intravenous. In kind it is ADME, organism-based. The procedure, abridged:
as §2

A short description of data set [9]: Plasma clearance in Sprague-Dawley rat at 3 mg/kg, iv. The class given is ADME, organism-based. The arrangement: dose 3 mg/kg, route intravenous. The procedure, abridged: as §2
Data set [10] is described as follows: Volume of distribution at steady state in Sprague-Dawley rat at 3 mg/kg, iv. The class given is ADME, organism-based. The arrangement: dose 3 mg/kg, route intravenous. To be noted: in vivo, read-out: Vdss. In short, it runs like this: as §2
The nature of data set [11]: Oral bioavailability in Sprague-Dawley rat at 10 mg/kg. In kind it is ADME, organism-based. To be noted: in vivo. In short, it runs like this: as §2
For a further data set, the target named is Prothrombin (Homo sapiens, UniProt P00734). As to the kind of experiment: Inhibition of human factor 2a using L-pyro-Glu-Pro-ArgpNA, S-2366 chromogenic substrate. The procedure, abridged:
(§3)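 Human enzyme and inhibitor were premixed and preincubated, then the chromogenic substrate was added. Substrate levels: 300 μM S-2765 (FXa, trypsin); 200 μM S-2366 (FIIa); 2 mM S-2366 (FVIIa, FXIa). pNA release was monitored continuously at 405 nm for 20 min at 37 °C. IC50 was obtained by nonlinear regression.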

The next data set concerns the target T1, Coagulation factor VII (Homo sapiens, UniProt P08709).
T1 sequence (P08709 whole entry): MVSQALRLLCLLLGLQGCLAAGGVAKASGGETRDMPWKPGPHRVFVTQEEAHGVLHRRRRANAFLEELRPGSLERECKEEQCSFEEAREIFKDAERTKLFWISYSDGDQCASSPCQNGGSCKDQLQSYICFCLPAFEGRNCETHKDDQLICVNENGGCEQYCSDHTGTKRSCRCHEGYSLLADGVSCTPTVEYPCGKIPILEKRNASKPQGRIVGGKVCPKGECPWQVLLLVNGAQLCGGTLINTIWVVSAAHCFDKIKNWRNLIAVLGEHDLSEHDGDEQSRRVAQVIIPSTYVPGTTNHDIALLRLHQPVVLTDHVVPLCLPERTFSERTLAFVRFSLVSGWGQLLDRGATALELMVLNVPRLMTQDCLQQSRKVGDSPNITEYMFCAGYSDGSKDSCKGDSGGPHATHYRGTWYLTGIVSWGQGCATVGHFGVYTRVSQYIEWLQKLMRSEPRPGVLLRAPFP
As to the kind of experiment: Inhibition of human factor 7a using S-2366 chromogenic substrate. The procedure, abridged: as §3

The next data set concerns the target Coagulation factor IX (Homo sapiens, UniProt P00740). As to the kind of experiment: Inhibition of human factor 9a using CH3SO2-(D)CHG Gly-Arg-pNA, Biophen-CS51 chromogenic substrate.
A further data set addresses Trypsin (Homo sapiens, UniProt P07477+P07478+P35030). The data set is described as follows: Inhibition of human trypsin using N-Z-D-Arg-Gly-Arg-pNA, S-2765 chromogenic substrate. In kind it is protein assay. In short, it runs like this:
as §3

A further data set addresses Coagulation factor XI (Homo sapiens, UniProt P03951). As to the kind of experiment: Inhibition of human factor 11a using S-2366 chromogenic substrate. The procedure, abridged: as §3

Chain of Coagulation factor X (P00742 41-179 limits assumed): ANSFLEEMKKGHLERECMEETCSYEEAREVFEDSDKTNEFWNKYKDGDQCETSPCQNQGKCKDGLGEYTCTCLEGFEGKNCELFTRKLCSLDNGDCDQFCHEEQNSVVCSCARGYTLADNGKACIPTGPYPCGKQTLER
Chain of Coagulation factor X (P00742 235-488 limits assumed): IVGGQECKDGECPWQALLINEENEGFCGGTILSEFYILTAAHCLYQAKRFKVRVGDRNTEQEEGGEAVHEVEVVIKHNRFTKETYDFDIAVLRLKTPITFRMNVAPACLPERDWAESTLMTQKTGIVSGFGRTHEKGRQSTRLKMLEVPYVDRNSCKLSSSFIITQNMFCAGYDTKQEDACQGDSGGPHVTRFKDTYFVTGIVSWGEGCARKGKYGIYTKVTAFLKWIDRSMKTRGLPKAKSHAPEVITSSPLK
Chain of Coagulation factor IX (P00740 47-191 limits assumed): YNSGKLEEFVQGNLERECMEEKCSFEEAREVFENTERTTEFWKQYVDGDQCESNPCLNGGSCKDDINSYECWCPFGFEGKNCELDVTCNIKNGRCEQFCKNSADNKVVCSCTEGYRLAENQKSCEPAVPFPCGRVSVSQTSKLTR
Chain of Coagulation factor IX (P00740 227-461 limits assumed): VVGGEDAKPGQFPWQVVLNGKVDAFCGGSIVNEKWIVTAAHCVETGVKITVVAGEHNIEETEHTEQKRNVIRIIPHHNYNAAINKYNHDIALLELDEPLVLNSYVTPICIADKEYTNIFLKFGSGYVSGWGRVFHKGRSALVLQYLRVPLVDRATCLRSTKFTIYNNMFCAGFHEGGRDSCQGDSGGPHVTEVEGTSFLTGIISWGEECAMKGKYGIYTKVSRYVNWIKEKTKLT
Chain of Coagulation factor XI (P03951 19-387 limits assumed): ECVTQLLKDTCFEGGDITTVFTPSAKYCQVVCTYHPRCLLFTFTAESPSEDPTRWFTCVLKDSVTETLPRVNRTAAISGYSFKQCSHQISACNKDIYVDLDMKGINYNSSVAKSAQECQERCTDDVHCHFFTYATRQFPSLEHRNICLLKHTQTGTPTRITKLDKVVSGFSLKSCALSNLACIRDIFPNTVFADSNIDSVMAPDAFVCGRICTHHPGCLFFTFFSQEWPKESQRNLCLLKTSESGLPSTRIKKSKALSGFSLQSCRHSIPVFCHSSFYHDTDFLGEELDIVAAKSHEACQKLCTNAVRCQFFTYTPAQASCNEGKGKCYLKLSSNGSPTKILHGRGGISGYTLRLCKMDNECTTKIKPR
Chain of Coagulation factor XI (P03951 388-625 limits assumed): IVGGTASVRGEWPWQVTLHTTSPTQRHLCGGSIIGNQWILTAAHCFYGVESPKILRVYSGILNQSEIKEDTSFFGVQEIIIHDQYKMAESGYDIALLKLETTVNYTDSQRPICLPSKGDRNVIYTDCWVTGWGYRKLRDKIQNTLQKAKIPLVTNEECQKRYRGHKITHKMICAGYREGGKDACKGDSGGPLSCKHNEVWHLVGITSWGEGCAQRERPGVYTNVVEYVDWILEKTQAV

Molecule `O=C(NC[C@@H]1OC(=O)N2c3ccc(N4CCCCC4=O)cc3SC[C@@H]12)c1ccc(Cl)s1` yielded an IC50 against Coagulation factor X of 4.89 nM. In addition, in the data set on Plasma [1], the Activity was found to be 0.64 µM. In addition, in the data set with Plasma [2], the 2aPTT was 0.62 µM.

Consider `O=C(NC[C@@H]1OC(=O)N2c3ccc(N4CCOCC4=O)cc3SC[C@@H]12)c1ccc(Cl)cc1`, for which, at Coagulation factor X, inhibition was half-maximal at 45.2 nM (IC50).

With `O=C(NC[C@@H]1OC(=O)N2c3ccc(N4CCOCC4=O)cc3[S+]([O-])C[C@@H]12)c1ccc(Cl)s1` (some centres not stated), the IC50 at Coagulation factor X amounted to 64 nM.

The molecule `O=C(NC[C@@H]1OC(=O)N2c3ccc(N4CCOCC4=O)cc3S(=O)(=O)C[C@@H]12)c1ccc(Cl)s1` registered an IC50 against Coagulation factor X of 17.4 nM. For the same molecule, the Activity in the data set on Plasma [1] amounted to 0.47 µM. For the same molecule, the 2aPTT with Plasma [2] is 0.76 µM. Further, the Cmax in [3] came out at 917 ng/mL. Moreover, the time to peak (Tmax) in [4] amounted to 22.8 min. The values for the half-life in data set [5] and in data set [6] were 128 min and 32.4 min, respectively. The AUC(0-inf) in [7] was 1540 ng·h/mL; in data set [8] it was 6120 ng·h/mL. Also, the clearance in [9] was 8.22 mL/min/kg. In [10], the Vd is 0.154 L/kg. Besides, the bioavailability in data set [11] came out at 7.3%.

Take `O=C(NC[C@@H]1OC(=O)N2c3ccc(N4CCCCC4=O)cc3S(=O)(=O)C[C@@H]12)c1ccc(Cl)s1`: the IC50 against Coagulation factor X is 50.5 nM.

In the case of `CS(=O)(=O)c1ccccc1-c1ccc2c(c1)SC[C@H]1[C@H](CNC(=O)c3ccc(Cl)s3)OC(=O)N21`, the half-maximal inhibitory concentration (IC50) on Coagulation factor X stood at 20.9 nM.

In the case of `CS(=O)(=O)c1ccccc1-c1ccc2c(c1)SC[C@H]1[C@H](CNC(=O)c3ccc(Cl)cc3)OC(=O)N21`, the IC50 at Coagulation factor X was 1610 nM.

Take `O=C(NC[C@@H]1OC(=O)N2c3ccc(N4CCOCC4=O)cc3CC[C@@H]12)c1ccc(Cl)s1`: the IC50 on Prothrombin is above 100000 nM; against Coagulation factor X, 4.71 nM; against Coagulation factor VII it was above 100000 nM; at Coagulation factor IX, above 100000 nM; against Trypsin, above 100000 nM; against Coagulation factor XI, above 100000 nM. Further, in the data set on Plasma [1], the Activity was determined as 0.37 µM. The 2aPTT in the data set on Plasma [2] stood at 0.33 µM. The molecule also returned a Cmax in [3] of 3020 ng/mL. For the same molecule, the Tmax in data set [4] was 138 min. Further, the half-life was 212 min in [5] and 44.4 min in data set [6]. For the same molecule, the figures for the AUC(0-inf) in data set [7] and in data set [8] were 14200 ng·h/mL and 20400 ng·h/mL, respectively. Further, in data set [9], the clearance was 2.48 mL/min/kg. For the same molecule, in data set [10], the Vd was determined as 0.144 L/kg. In addition, the bioavailability in data set [11] stood at 20.4%.

`O=C(NC[C@@H]1OC(=O)N2c3ccc(N4CCCCC4=O)cc3CC[C@@H]12)c1ccc(Cl)s1`: at Coagulation factor X, the IC50 came to 6.59 nM.

On Coagulation factor X, `CC(C)(C)OC(=O)N1C[C@H]2[C@H](CNC(=O)c3ccc(Cl)s3)OC(=O)N2c2ccc(N3CCCCC3=O)cc21` came in with a concentration for half-maximal inhibition (IC50) of 8180 nM.

With `O=C(NC[C@@H]1OC(=O)N2c3ccc(N4CCOCC4=O)cc3NC[C@@H]12)c1ccc(Cl)s1`, the IC50 on Prothrombin is above 100000 nM; against Coagulation factor X it was 5.06 nM; at Coagulation factor VII, above 100000 nM; on Coagulation factor IX it was above 100000 nM; on Trypsin it was above 100000 nM; against Coagulation factor XI, above 100000 nM. Besides, the Activity in the data set on Plasma [1] turned out to be 0.48 µM. In addition, in the data set with Plasma [2], the 2aPTT stood at 0.43 µM. The molecule further gave a Cmax in data set [3] of 565 ng/mL. The Tmax in data set [4] came to 26.4 min. Further, the half-life in data set [5] was 91.2 min; in [6], 51.6 min. Further, the AUC(0-inf) was determined as 1350 ng·h/mL in data set [7] and 5700 ng·h/mL in data set [8]. This molecule had a clearance in data set [9] of 9.22 mL/min/kg. For the same molecule, the Vd in [10] is 0.199 L/kg. The molecule also yielded a bioavailability in data set [11] of 6.8%.

The molecule `O=C(NC[C@@H]1OC(=O)N2c3ccc(N4CCCCC4=O)cc3NC[C@@H]12)c1ccc(Cl)s1` had an IC50 against Coagulation factor X of 15.2 nM.

The record behind these values is ChEMBL document CHEMBL3351225, “Design, synthesis, and structure-activity and structure-pharmacokinetic relationship studies of novel [6,6,5] tricyclic fused oxazolidinones leading to the discovery of a potent, selective, and orally bioavailable FXa inhibitor” (J Med Chem, 2014).
